Results from ChEMBL document CHEMBL3588757, “Structure-based design, synthesis and biological testing of piperazine-linked bis-epipodophyllotoxin etoposide analogs” (Bioorg Med Chem, 2015).

Assays:
Format in all cases: functional
RPMI-8226 = experiment: Cytotoxicity against human RPMI8226 cells assessed as cell growth at 0.5 uM by SRB assay; conditions: read-out: Activity
KM12 = experiment: Cytotoxicity against human KM12 cells assessed as cell growth at 0.5 uM by SRB assay; conditions: read-out: Activity
SR [1] = experiment: Cytotoxicity against human SR cells assessed as cell growth at 0.05 uM by SRB assay; conditions: read-out: Activity
MOLT-4 = experiment: Cytotoxicity against human MOLT4 cells assessed as cell growth at 50 uM by SRB assay; conditions: read-out: Activity
[2] = Cytotoxicity against human NCI-ADR-RES cells assessed as cell growth at 5 uM by SRB assay; conditions: read-out: Activity
SNB-19 [3] = experiment: Cytotoxicity against human SNB19 cells by SRB assay
How it was run: (§1)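 NCI-60 panel screen; 5-dose testing giving GI50 per cell line, plus a single 10 µM one-dose test. Method details not given beyond the NCI screen.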

UACC-257 = experiment: Cytotoxicity against human UACC257 cells assessed as cell growth at 0.05 uM by SRB assay; conditions: read-out: Activity
SW-620 = experiment: Cytotoxicity against human SW620 cells assessed as cell growth at 5 uM by SRB assay; conditions: read-out: Activity
SNB-19 [4] = experiment: Cytotoxicity against human SNB19 cells assessed as cell growth at 50 uM by SRB assay; conditions: read-out: Activity
HCT-15 [5] = experiment: Cytotoxicity against human HCT15 cells assessed as cell growth at 0.5 uM by SRB assay; conditions: read-out: Activity
How it was run: (§2)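 Measured in the NCI-60 human tumour cell line panel using five-dose testing. Growth was recorded at each dose for each cell line, and a GI50 was derived for each line.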

SK-MEL-5 = experiment: Cytotoxicity against human SK-MEL-5 cells assessed as cell growth at 0.5 uM by SRB assay; conditions: read-out: Activity
NCI-H23 = experiment: Cytotoxicity against human NCI-H23 cells by SRB assay; how it was run: as §1
SR [6] = experiment: Cytotoxicity against human SR cells assessed as cell growth at 5 uM by SRB assay; conditions: read-out: Activity
TK-10 [7] = experiment: Cytotoxicity against human TK10 cells assessed as cell growth at 0.005 uM by SRB assay; conditions: read-out: Activity
CAKI-1 [8] = experiment: Cytotoxicity against human Caki1 cells assessed as cell growth at 0.5 uM by SRB assay; conditions: read-out: Activity
TK-10 [9] = experiment: Cytotoxicity against human TK10 cells assessed as cell growth at 50 uM by SRB assay; conditions: read-out: Activity
OVCAR-8 [10] = experiment: Cytotoxicity against human OVCAR8 cells assessed as cell growth at 0.005 uM by SRB assay; conditions: read-out: Activity
IGROV-1 [11] = experiment: Cytotoxicity against human IGROV1 cells assessed as cell growth at 0.005 uM by SRB assay; conditions: read-out: Activity; how it was run: as §2
SK-OV-3 = experiment: Cytotoxicity against human SKOV3 cells assessed as cell growth at 0.5 uM by SRB assay; conditions: read-out: Activity
TK-10 [12] = experiment: Cytotoxicity against human TK10 cells assessed as cell growth at 5 uM by SRB assay; conditions: read-out: Activity
DU-145 = experiment: Cytotoxicity against human DU145 cells assessed as cell growth at 0.005 uM by SRB assay; conditions: read-out: Activity
RXF 393 = experiment: Cytotoxicity against human RXF393 cells assessed as cell growth at 5 uM by SRB assay; conditions: read-out: Activity
HCT-15 [13] = experiment: Cytotoxicity against human HCT15 cells assessed as cell growth at 5 uM by SRB assay; conditions: read-out: Activity; how it was run: as §2
OVCAR-3 = experiment: Cytotoxicity against human OVCAR3 cells assessed as cell growth at 50 uM by SRB assay; conditions: read-out: Activity
LOX IMVI = experiment: Cytotoxicity against human LOXIMVI cells assessed as cell growth at 50 uM by SRB assay; conditions: read-out: Activity
HOP-62 [14] = experiment: Cytotoxicity against human HOP62 cells assessed as cell growth at 5 uM by SRB assay; conditions: read-out: Activity; how it was run: as §2
HOP-62 [15] = experiment: Cytotoxicity against human HOP62 cells assessed as cell growth at 0.05 uM by SRB assay; conditions: read-out: Activity; how it was run: as §2
786-0 = experiment: Cytotoxicity against human 786-0 cells assessed as cell growth at 0.5 uM by SRB assay; conditions: read-out: Activity
[16] = Cytotoxicity against human NCI-ADR-RES cells by SRB assay; how it was run: as §1
CAKI-1 [17] = experiment: Cytotoxicity against human Caki1 cells assessed as cell growth at 50 uM by SRB assay; conditions: read-out: Activity
T47D = experiment: Cytotoxicity against human T47D cells assessed as cell growth at 0.5 uM by SRB assay; conditions: read-out: Activity
OVCAR-8 [18] = experiment: Cytotoxicity against human OVCAR8 cells assessed as cell growth at 0.5 uM by SRB assay; conditions: read-out: Activity
NCI-H460 [19] = experiment: Cytotoxicity against human NCI-H460 cells assessed as cell growth at 0.05 uM by SRB assay; conditions: read-out: Activity
U-251 [20] = experiment: Cytotoxicity against human U251 cells assessed as cell growth at 5 uM by SRB assay; conditions: read-out: Activity
[21] = Cytotoxicity against human NCI-ADR-RES cells assessed as cell growth at 0.005 uM by SRB assay; conditions: read-out: Activity
CCRF-CEM [22] = experiment: Cytotoxicity against human CCRF-CEM cells assessed as cell growth at 0.05 uM by SRB assay; conditions: read-out: Activity
SF-539 = experiment: Cytotoxicity against human SF539 cells assessed as cell growth at 0.05 uM by SRB assay; conditions: read-out: Activity
PC-3 = experiment: Cytotoxicity against human PC3 cells by SRB assay; how it was run: as §1
COLO 205 = experiment: Cytotoxicity against human COLO205 cells assessed as cell growth at 0.5 uM by SRB assay; conditions: read-out: Activity
SF-268 = experiment: Cytotoxicity against human SF268 cells assessed as cell growth at 0.005 uM by SRB assay; conditions: read-out: Activity
SN12C = experiment: Cytotoxicity against human SN12C cells assessed as cell growth at 0.005 uM by SRB assay; conditions: read-out: Activity
NCI-H460 [23] = experiment: Cytotoxicity against human NCI-H460 cells assessed as cell growth at 0.5 uM by SRB assay; conditions: read-out: Activity
CCRF-CEM [24] = experiment: Cytotoxicity against human CCRF-CEM cells by SRB assay
U-251 [25] = experiment: Cytotoxicity against human U251 cells assessed as cell growth at 0.5 uM by SRB assay; conditions: read-out: Activity
IGROV-1 [26] = experiment: Cytotoxicity against human IGROV1 cells assessed as cell growth at 0.5 uM by SRB assay; conditions: read-out: Activity; how it was run: as §2
SK-MEL-2 = experiment: Cytotoxicity against human SK-MEL-2 cells assessed as cell growth at 50 uM by SRB assay; conditions: read-out: Activity
[27] = read-out: LC50 (the source's name)
[28] = read-out: pLC50 (the source's name) (converted)

COc1cc([C@@H]2c3cc4c(cc3[C@@H](NC(=O)CN3CCN(CCCCCCCCCCN5CCN(CC(=O)N[C@@H]6c7cc8c(cc7[C@@H](c7cc(OC)c(O)c(OC)c7)[C@H]7C(=O)OC[C@@H]76)OCO8)CC5)CC3)[C@H]3COC(=O)[C@H]23)OCO4)cc(OC)c1O
growth at 0.5 µM (RPMI-8226): -2% | growth at 0.5 µM (KM12): 74% | growth at 0.05 µM (SR [1]): 85% | growth at 50 µM (MOLT-4): -100% | growth at 5 µM [2]: 53% | GI50 (SNB-19 [3]; read-out: GI50): 352 nM | CC50 (SNB-19 [3]; [27]): 2790 nM | TGI (SNB-19 [3]; read-out: TGI): 1100 nM | GI50 (SNB-19 [3]; read-out: pGI50 (converted)): 355 nM | CC50 (SNB-19 [3]; [28]): 2820 nM | TGI (SNB-19 [3]; read-out: pTGI (converted)): 1100 nM | growth at 0.05 µM (UACC-257): 97% | growth at 5 µM (SW-620): -63% | growth at 50 µM (SNB-19 [4]): -92% | growth at 0.5 µM (HCT-15 [5]): 45% | growth at 0.5 µM (SK-MEL-5): 83% | GI50 (NCI-H23; read-out: GI50): 181 nM | CC50 (NCI-H23; [27]): 9300 nM | TGI (NCI-H23; read-out: TGI): 1320 nM | GI50 (NCI-H23; read-out: pGI50 (converted)): 182 nM | CC50 (NCI-H23; [28]): 9330 nM | TGI (NCI-H23; read-out: pTGI (converted)): 1320 nM | growth at 5 µM (SR [6]): -26% | growth at 0.005 µM (TK-10 [7]): 93% | growth at 0.5 µM (CAKI-1 [8]): 81% | growth at 50 µM (TK-10 [9]): -98% | growth at 0.005 µM (OVCAR-8 [10]): 101% | growth at 0.005 µM (IGROV-1 [11]): 90% | growth at 0.5 µM (SK-OV-3): 52% | growth at 5 µM (TK-10 [12]): -4% | growth at 0.005 µM (DU-145): 99% | growth at 5 µM (RXF 393): -34% | growth at 5 µM (HCT-15 [13]): -69% | growth at 50 µM (OVCAR-3): -50% | growth at 50 µM (LOX IMVI): 3% | growth at 5 µM (HOP-62 [14]): -73% | growth at 0.05 µM (HOP-62 [15]): 48% | growth at 0.5 µM (786-0): 26% | GI50 ([16]; read-out: GI50): 6480 nM | CC50 [16, 27]: > 50000 nM | TGI ([16]; read-out: TGI): > 50000 nM | GI50 ([16]; read-out: pGI50 (converted)): 6460 nM | CC50 [16, 28]: > 50100 nM | TGI ([16]; read-out: pTGI): > 50100 nM | growth at 50 µM (CAKI-1 [17]): -97% | growth at 0.5 µM (T47D): 49% | growth at 0.5 µM (OVCAR-8 [18]): 51% | growth at 0.05 µM (NCI-H460 [19]): 90% | growth at 5 µM (U-251 [20]): 9% | growth at 0.005 µM [21]: 97% | growth at 0.05 µM (CCRF-CEM [22]): 62% | growth at 0.05 µM (SF-539): 74% | GI50 (PC-3; read-out: GI50): 903 nM | CC50 (PC-3; [27]): 47700 nM | TGI (PC-3; read-out: TGI): 8940 nM | GI50 (PC-3; read-out: pGI50 (converted)): 912 nM | CC50 (PC-3; [28]): 47900 nM | TGI (PC-3; read-out: pTGI (converted)): 8910 nM | growth at 0.5 µM (COLO 205): 72% | growth at 0.005 µM (SF-268): 97% | growth at 0.005 µM (SN12C): 94% | growth at 0.5 µM (NCI-H460 [23]): 94% | GI50 (CCRF-CEM [24]; read-out: GI50): 80.9 nM | CC50 (CCRF-CEM [24]; [27]): > 50000 nM | GI50 (CCRF-CEM [24]; read-out: pGI50 (converted)): 81.3 nM | CC50 (CCRF-CEM [24]; [28]): > 50100 nM | growth at 0.5 µM (U-251 [25]): 51% | growth at 0.5 µM (IGROV-1 [26]): 44% | growth at 50 µM (SK-MEL-2): -59%
